Experiment: Toxicity liver stage against HepG2, at 10uM
Format: cell-based
Parameters: test concentration 10 uM, cell line HepG2-A16-CD81EGFP
Settings: human, HepG2-A16-CD81EGFP cells; read-out: INHIBITION
How it was run: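 Uninfected HepG2-A16-CD81EGFP cells, 3 × 10^3 per well, 1536-well, plated on prespotted compound at 10 μM final, parasite-free screening media added to match infected plates; puromycin 10 μM positive, DMSO 0.5% negative; run in parallel with 48 h PbLuc assay at 37 °C, 5% CO2; viability by CellTiter-Glo luminescence, normalized to controls.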

With `c1cnc(NCc2noc3c2CN(C2CCOCC2)CC3)nc1` as the compound, how does the cytotoxicity at 10 µM read?
Its cytotoxicity at 10 µM is -6.23%.

Which cytotoxicity at 10 µM does the source give for `Cc1cc2c(cc1Cl)C=CC1(CCN(CC(=O)N3CCOCC3)CC1)O2` here?
The cytotoxicity at 10 µM was -1.7%.

Which cytotoxicity at 10 µM does the source give for `COc1cccc([C@@]2(O)CC[C@@H]3CN(C(=O)c4c[nH]nc4C)C[C@@H]32)c1` here?
Its cytotoxicity at 10 µM is 2.67%.

For `O=S(=O)(Nc1ccc(N2CCOCC2)cn1)c1cccc(F)c1`, which cytotoxicity at 10 µM is on record?
Its cytotoxicity at 10 µM is -9.68%.

For `COc1c(F)cc(NCC(=O)NC(C)(C#N)C2CC2)cc1F` (stereo not given), which cytotoxicity at 10 µM is on record?
The cytotoxicity at 10 µM was -3.82%.

For `O=C(c1ccc(Cl)cn1)N1CCC(COCc2ccccc2)C1` (stereo not given), which cytotoxicity at 10 µM is on record?
The cytotoxicity at 10 µM was 5.88%.

With `O=C(CC1OCCc2ccsc21)NCC1CC1` (stereo not given) as the compound, how does the cytotoxicity at 10 µM read?
The cytotoxicity at 10 µM was 7.18%.

For `CC(C)Oc1ccc(CNC(=O)c2cc(C(N)=O)cs2)cc1F`, which cytotoxicity at 10 µM is on record?
Its cytotoxicity at 10 µM is 12.6%.

Which cytotoxicity at 10 µM does the source give for `CCOc1ccccc1C(CC(=O)N(C)C)NC(C)=O` (stereo not given) here?
The cytotoxicity at 10 µM was -4.67%.

For `CNC(=O)CN1CCCC1c1ccccc1Br` (stereo not given), which cytotoxicity at 10 µM is on record?
The cytotoxicity at 10 µM was -2.22%.

Which cytotoxicity at 10 µM does the source give for `O=C1CCN(C(=O)c2ncoc2-c2ccco2)c2ncccc2N1` here?
The cytotoxicity at 10 µM was -3.58%.

Which cytotoxicity at 10 µM does the source give for `O=C(c1ccncc1)N1CCCC1c1cccc(Br)c1` (stereo not given) here?
The cytotoxicity at 10 µM was 16.9%.

With `CN(C)C(=O)N1CCN(C(=O)c2ccn3cncc3c2)CC1` as the compound, how does the cytotoxicity at 10 µM read?
The cytotoxicity at 10 µM was -9.96%.

Which cytotoxicity at 10 µM does the source give for `FC(F)(F)c1cc(NCCCn2cccn2)nc(-c2cccnc2)n1` here?
The cytotoxicity at 10 µM was 8.06%.

With `CC(NCc1ccc(Cl)o1)c1nnc2n1CCCC2` (stereo not given) as the compound, how does the cytotoxicity at 10 µM read?
Its cytotoxicity at 10 µM is -15.9%.

With `CNC(=O)NC(=O)CN1CCC(c2c[nH]c3ccc(OC)cc23)CC1` as the compound, how does the cytotoxicity at 10 µM read?
The cytotoxicity at 10 µM was 21.4%.

For `Cc1ccccc1C(=O)NCc1ccc(N2CCNC(=O)C2)cc1`, which cytotoxicity at 10 µM is on record?
The cytotoxicity at 10 µM was -9.67%.

For `CN(CC(N)=O)S(=O)(=O)c1ccc(F)cc1Cl`, which cytotoxicity at 10 µM is on record?
The cytotoxicity at 10 µM was -11.9%.

With `COc1ccc(CNC(=O)NC2CCC(O)CC2)c(C(F)(F)F)c1` (stereo not given) as the compound, how does the cytotoxicity at 10 µM read?
Its cytotoxicity at 10 µM is -12%.

Which cytotoxicity at 10 µM does the source give for `Cc1nc2c(c(=O)[nH]1)CCN(C(=O)c1[nH]nc3c1CC(C)CC3)C2` (stereo not given) here?
The cytotoxicity at 10 µM was 13.4%.

Which cytotoxicity at 10 µM does the source give for `CSCCC(O)C(=O)N1CCC(OCc2cccnc2)CC1` (stereo not given) here?
The cytotoxicity at 10 µM was 3.96%.

Which cytotoxicity at 10 µM does the source give for `CCc1ccc2ncn(Cc3ncc[nH]3)c(=O)c2c1` here?
Its cytotoxicity at 10 µM is 11.1%.

With `CN(C)c1ccccc1C(=O)N1C[C@@H](CN2CCC(O)CC2)[C@@H](CO)C1` as the compound, how does the cytotoxicity at 10 µM read?
Its cytotoxicity at 10 µM is 3.11%.

With `CC(NCc1cc(O)c2cccc(F)c2n1)c1ccc(S(C)(=O)=O)cc1` (stereo not given) as the compound, how does the cytotoxicity at 10 µM read?
Its cytotoxicity at 10 µM is 4.03%.

For `c1cn(CC2CCOCC2)c(-c2cc(CN3CCCC3)cs2)n1`, which cytotoxicity at 10 µM is on record?
The cytotoxicity at 10 µM was -2.96%.

Which cytotoxicity at 10 µM does the source give for `COCCc1noc(CN(C)C(=O)C2COc3ccccc3C2)n1` (stereo not given) here?
The cytotoxicity at 10 µM was 8.63%.

Which cytotoxicity at 10 µM does the source give for `CCn1c(CN2CCCC2)nnc1C1CCN(Cc2cccnc2)CC1` here?
Its cytotoxicity at 10 µM is 3.33%.

With `Cc1ccccc1-c1cccc(CN2C[C@H]3C(=O)NC[C@@]3(C(=O)O)C2)c1` as the compound, how does the cytotoxicity at 10 µM read?
The cytotoxicity at 10 µM was -0.147%.

For `Cc1nn(C)cc1-c1cc(C(F)(F)F)c2c(C)nn(CC(=O)O)c2n1`, which cytotoxicity at 10 µM is on record?
The cytotoxicity at 10 µM was -4.79%.

For `Cc1nnc2n1CCN(C(C(=O)NC(C)C)c1ccccc1)C2` (stereo not given), which cytotoxicity at 10 µM is on record?
The cytotoxicity at 10 µM was -5.92%.

With `Cc1nc(C)n(CC2CCCN2Cc2cn3cc(Cl)ccc3n2)n1` (stereo not given) as the compound, how does the cytotoxicity at 10 µM read?
Its cytotoxicity at 10 µM is -16.7%.

With `COc1ccc(S(=O)(=O)N2CCc3ccc(F)cc32)cc1C(=O)O` as the compound, how does the cytotoxicity at 10 µM read?
The cytotoxicity at 10 µM was -11.4%.

Which cytotoxicity at 10 µM does the source give for `Cc1cccc(CNC(C)c2ccc(OCC(=O)NC3CC3)cc2)c1` (stereo not given) here?
The cytotoxicity at 10 µM was -10%.

For `c1ccc(-n2ccc(CN3CCCC(Cn4cncn4)C3)n2)cc1` (stereo not given), which cytotoxicity at 10 µM is on record?
Its cytotoxicity at 10 µM is -16%.

Which cytotoxicity at 10 µM does the source give for `Cc1ccc(-c2nc(CN3CCN(CC(=O)N(C)C)CC3)cs2)o1` here?
Its cytotoxicity at 10 µM is -22%.

With `CCCc1nc(CN2CCOC(Cn3cncn3)C2)no1` (stereo not given) as the compound, how does the cytotoxicity at 10 µM read?
Its cytotoxicity at 10 µM is -7.03%.

For `Cc1ccccc1Cc1cnc(NC(=O)C2CNC(=O)N2)s1` (stereo not given), which cytotoxicity at 10 µM is on record?
The cytotoxicity at 10 µM was -3.37%.

With `O=C(COCC1CC1)N1CCCC(n2ccnc2)C1` (stereo not given) as the compound, how does the cytotoxicity at 10 µM read?
Its cytotoxicity at 10 µM is 0.0481%.

With `CNS(=O)(=O)c1cccc(CNC(=O)c2c(C)nn(C)c2C)c1` as the compound, how does the cytotoxicity at 10 µM read?
Its cytotoxicity at 10 µM is 9.26%.

Which cytotoxicity at 10 µM does the source give for `COc1ccccc1OCCC(=O)N1CCCC1Cn1cc(C)cn1` (stereo not given) here?
The cytotoxicity at 10 µM was 6.02%.

With `c1cnnc(N2CCCC(NCc3ccc(-n4ccnc4)cc3)C2)c1` (stereo not given) as the compound, how does the cytotoxicity at 10 µM read?
The cytotoxicity at 10 µM was 0.866%.

Which cytotoxicity at 10 µM does the source give for `c1ccc(CN2C[C@@H]3CCCO[C@@H]3[C@H](Nc3ccccn3)C2)nc1` here?
The cytotoxicity at 10 µM was -7.39%.

Which cytotoxicity at 10 µM does the source give for `Cc1nc(CN2C(=O)COC3(CCN(Cc4nccs4)CC3)C2C)cs1` (stereo not given) here?
Its cytotoxicity at 10 µM is -10.4%.

Which cytotoxicity at 10 µM does the source give for `CCOC(=O)[C@]12CCCN(Cc3nccs3)C[C@H]1CN(CCN(C)C)C2` here?
Its cytotoxicity at 10 µM is -9.82%.

For `Cc1ccoc1C1=NNC(=CN2CCn3c(nnc3C(C)C)C2)O1`, which cytotoxicity at 10 µM is on record?
The cytotoxicity at 10 µM was -13.1%.

From ChEMBL document CHEMBL4513216, “Probing the Open Global Health Chemical Diversity Library for Multistage-Active Starting Points for Next-Generation Antimalarials” (ACS Infect Dis, 2020)
